Assay results of several laboratories.
Lines come from different studies, so protocols differ.
Target: Activin receptor type-1 (ACVR1, Homo sapiens, UniProt Q04771)
Residues used in one study (Q04771 21-509): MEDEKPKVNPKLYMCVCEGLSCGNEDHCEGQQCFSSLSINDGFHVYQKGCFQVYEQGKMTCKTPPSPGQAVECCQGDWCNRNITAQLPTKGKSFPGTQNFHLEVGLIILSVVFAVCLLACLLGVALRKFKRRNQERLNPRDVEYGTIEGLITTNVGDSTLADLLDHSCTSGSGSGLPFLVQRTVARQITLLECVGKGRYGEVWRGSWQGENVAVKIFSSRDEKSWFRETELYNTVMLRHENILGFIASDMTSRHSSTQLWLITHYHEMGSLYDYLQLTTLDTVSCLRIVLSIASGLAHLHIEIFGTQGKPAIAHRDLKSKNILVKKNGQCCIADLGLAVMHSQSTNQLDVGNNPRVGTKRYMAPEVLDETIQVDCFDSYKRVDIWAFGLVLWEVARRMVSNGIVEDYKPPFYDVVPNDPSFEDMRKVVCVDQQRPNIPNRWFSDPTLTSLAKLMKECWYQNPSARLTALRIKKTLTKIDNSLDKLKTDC

| SMILES | observed | technique | tested at | remaining binding [%] |
| --- | --- | --- | --- | --- |
| CN(CCCC(F)(F)F)c1nccc(-c2cnn3ncccc23)n1 | binding | – | 1 µM | 77 |
| O=C(c1ccc(Nc2nccc(-c3cc4ccccc4s3)n2)cc1)N1CCC(N2CCCC2)CC1 | binding | competition with immobilised ligand | 1 µM | 26 |
| O=C(NCCCC1CCCCC1)c1ccc(CNC(=O)c2cnn(-c3ccccc3)c2C(F)(F)F)cc1 | cell-free assay | competition with immobilised ligand | 0.1 µM | 100 |
| CN(C)c1nccc(-c2cnc3ncccn23)n1 | binding | – | 1 µM | 88 |
| O=C1CCc2cc(Nc3cc(OC4CCOCC4)c([N+](=O)[O-])cc3Cl)ccc2N1 | cell-free assay | competition with immobilised ligand | 1 µM | 100 |
| C=CC(=O)N1CCC(C(=O)NCC(=O)N2CCN(c3nc(-c4cnc(N)nc4C(F)F)nc(N4CCOCC4)n3)CC2)CC1 | binding | competition with immobilised ligand | 1 µM | 100 |
| COc1cnc(Nc2cccc(S(N)(=O)=O)c2)nc1N1CCN(c2ccccc2)C(=O)C1 | binding | competition with immobilised ligand | 1 µM | 100 |
| Nc1ncc2c(n1)-c1c([nH]c3ccc(C#CC4CC4)cc13)CCCC2 | binding | competition with immobilised ligand | 1 µM | 100 |
| COCCOc1nc(-c2ccc(Cl)nc2)nc2c1CN(C(=O)c1ncn3ccccc13)CC2 | cell-free assay | competition with immobilised ligand | 0.1 µM | 100 |
| CN(C)c1nccc(-c2cnn3ncccc23)n1 | binding | – | 1 µM | 90 |
| O=C(c1ccc(Nc2ncc(Cl)c(-c3cc4ccccc4s3)n2)cc1)N1CCC(N2CCCC2)CC1 | binding | competition with immobilised ligand | 1 µM | 69 |
| CSc1cccnc1N1CCN(Cc2nc3ccccc3[nH]2)CC1 | cell-free assay | competition with immobilised ligand | 1 µM | 100 |
| CN(c1nccc(-c2cnn3ncccc23)n1)C1CC1 | binding | – | 1 µM | 93 |
| Cc1nc(N2CC[C@@H](O)C2)ncc1-c1cc(C(F)(F)F)cc2[nH]ncc12 | cell-free assay | competition with immobilised ligand | 1 µM | 80 |
| COc1ccnn2ncc(-c3ccnc(N(C)C)n3)c12 | binding | – | 1 µM | 80 |
| C[C@@]1(Cc2ccc(C#N)cc2)C(=O)N(c2cc(Cl)cc(Cl)c2)c2ncc(C(=O)NC3(c4nc(C5CCC5)no4)CC3)n21 | cell-free assay | competition with immobilised ligand | 1 µM | 89 |
| C[C@H]1CCN(c2nccc(-c3cnn4ncccc34)n2)C1 | binding | – | 1 µM | 100 |
| COc1cnc(Nc2cccc(S(N)(=O)=O)c2)nc1N1CCN(c2ccccc2)CC1 | binding | competition with immobilised ligand | 1 µM | 100 |
| O=C(Nc1c[nH]nc1C(=O)NC1CCNCC1)c1cc(F)cc(F)c1 | binding | competition with immobilised ligand | 1 µM | 100 |
| O=C(NCCCN1CCOCC1)c1ccc(Nc2nccc(-c3cc4ccccc4s3)n2)cc1 | binding | competition with immobilised ligand | 1 µM | 14 |
| CCN1CCN(Cc2ccc(C(=O)Nc3ccc(C)c(Oc4ccc5c(c4)CC(=O)N5)c3)cc2C(F)(F)F)CC1 | binding | competition with immobilised ligand | 1 µM | 100 |
